{"source": "ChEMBL document CHEMBL5344453", "about": "“Selective Recognition of c-KIT 1 G-Quadruplex by Structural Tuning of Heteroaromatic Scaffolds and Side Chains” (ACS Med Chem Lett, 2024)", "key": {"[1]": {"assay": "Reduction of c-KIT oncogene expression in human K562 cells transfected with c-KIT plasmid construct assessed as reduction in luciferase expression at 5.5 uM measured after 36 hrs by luciferase reporter assay", "type": "functional", "how_it_was_run": "(§1)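 K562 cells were transfected with luciferase plasmids carrying the c-KIT, c-MYC or BCL-2 promoter G4. They were then treated with ligand (3 and 6 μM or 5.5 and 11 μM), and relative luciferase expression was measured.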"}, "[2]": {"assay": "Effect on proto-oncogene expression in human c-KIT-positive K562 cells assessed as upregulation in c-MYC oncogene expression at 11 uM measured after 24 hrs by qRT-PCR analysis relative to control", "type": "functional", "how_it_was_run": "(§2)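 K562 cells treated 24 h at two doses per ligand (3 and 6 μM, 5.5 and 11 μM; positive control 2 and 4 μM). c-KIT, c-MYC and BCL-2 mRNA measured by qRT-PCR and normalized to housekeeping gene 18s, relative to untreated control.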"}, "MCF7": {"system": "MCF7", "assay": "Cytotoxicity against human MCF7 cells assessed as cell viability measured after 24 hrs by XTT formazan assay", "type": "functional, cell-based", "settings": "MCF7, 24 h"}, "Quadruplex DNA [3]": {"system": "Quadruplex DNA", "assay": "Stabilization of calf thymus […] ds DNA 5-FAM-CAATCGGATCGAATTCGATCCGATTG-TAMRA-3 assessed as change in melting temperature at 1 uM incubated for 1 hr in dark condition by FRET-based melting assay", "type": "nucleic-acid assay", "settings": "Bos taurus", "how_it_was_run": "(§3)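 FRET melting of dual-fluorophore-tagged oligonucleotides (200 nM) in 60 mM potassium cacodylate buffer, pH 7.4, with ligand at 1 μM; ΔTm taken against the ligand-free oligonucleotide Tm as control.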"}, "K562 [4]": {"system": "K562", "assay": "Induction of cell cycle arrest in human K562 cells assessed as accumulation at G0/G1 phase at 5.5 to 11 uM incubated for 24 hrs by propidium iodide based assay", "type": "functional", "settings": "dose 5.5-11 µM", "how_it_was_run": "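K562 cells were treated with ligand (3 and 6 μM or 5.5 and 11 μM) and stained with propidium iodide. The fraction of cells in each cell-cycle phase was determined by flow cytometry.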"}, "Quadruplex DNA [5]": {"system": "Quadruplex DNA", "assay": "Stabilization of G-quadruplex c-MYC 5-FAM-TGGGGAGGGTGGGGAGGGTGGGGAAGG-TAMRA- 3 (unknown origin) assessed as change in melting temperature at 1 uM incubated for 1 hr in dark condition by FRET-based melting assay", "type": "nucleic-acid assay", "how_it_was_run": "as §3"}, "[6]": {"assay": "Reduction of c-KIT protein expression in human K562 cells at 5.5 uM measured after 24 hrs by Western blotting analysis relative to control", "type": "functional", "how_it_was_run": "(§4)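 K562 cells were treated with ligand (3 and 6 μM or 5.5 and 11 μM). c-KIT protein was measured by Western blot with GAPDH as the housekeeping reference, relative to control.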"}, "Quadruplex DNA [7]": {"system": "Quadruplex DNA", "assay": "Stabilization of G-quadruplex VEGF 5-FAM-CGGGGCGGGCCGGGGGCGGGGT-TAMRA-3 (unknown origin) assessed as change in melting temperature at 1 uM incubated for 1 hr in dark condition by FRET-based melting assay", "type": "nucleic-acid assay", "how_it_was_run": "as §3"}, "K562 [8]": {"system": "K562", "assay": "Induction of apoptosis in human K562 cells assessed as apoptosis at 11 uM incubated for 24 hrs by FITC-Annexin V and PI analysis", "type": "functional", "how_it_was_run": "(§5)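 K562 cells were treated with ligand (3 and 6 μM or 5.5 and 11 μM) and dual-stained with annexin V and PI. Early and late apoptotic populations were quantified by flow cytometry dot plot analysis.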"}, "K562 [9]": {"system": "K562", "assay": "Attenuation of proto-oncogene expression in human c-KIT-positive K562 cells assessed as reduction in c-KIT oncogene expression at 11 uM measured after 24 hrs by qRT-PCR analysis relative to control", "type": "functional", "how_it_was_run": "as §2"}, "K562 [10]": {"system": "K562", "assay": "Attenuation of proto-oncogene expression in human c-KIT-positive K562 cells assessed as reduction in c-KIT oncogene expression at 5.5 uM measured after 24 hrs by qRT-PCR analysis relative to control", "type": "functional", "how_it_was_run": "as §2"}, "Quadruplex DNA [11]": {"system": "Quadruplex DNA", "assay": "Stabilization of fluorophore tagged G-quadruplex c-KIT1 (unknown origin) assessed as change in melting temperature in presence of 0 to 100 equiv calf thymus DNA at 1 uM incubated for 1 hr in dark condition by competitive FRET-based melting assay", "type": "nucleic-acid assay", "how_it_was_run": "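Competitive FRET melting with fluorophore-labeled c-KIT 1 G-quadruplex and 1 μM ligand. Unlabeled calf thymus DNA was added at 0, 1, 5, 10, 50 and 100 molar equivalents over the labeled DNA, and ΔTm was monitored.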"}, "Quadruplex DNA [12]": {"system": "Quadruplex DNA", "assay": "Stabilization of G-quadruplex h-TELO 5-FAM-TTGGGTTAGGGTTAGGGTTAGGGA-TAMRA-3 (unknown origin) assessed as change in melting temperature at 1 uM incubated for 1 hr in dark condition by FRET-based melting assay", "type": "nucleic-acid assay", "how_it_was_run": "as §3"}, "[13]": {"assay": "Reduction of BCL-2 oncogene expression in human K562 cells transfected with BCL-2 plasmid construct assessed as reduction in luciferase expression at 11 uM measured after 36 hrs by luciferase reporter assay", "type": "functional", "how_it_was_run": "as §1"}, "K562 [14]": {"system": "K562", "assay": "Induction of apoptosis in human K562 cells assessed as apoptosis at 5.5 uM incubated for 24 hrs by FITC-Annexin V and PI analysis", "type": "functional", "how_it_was_run": "as §5"}, "[15]": {"assay": "Effect on proto-oncogene expression in human c-KIT-positive K562 cells assessed as upregulation in BCL-2 oncogene expression at 5.5 uM measured after 24 hrs by qRT-PCR analysis relative to control", "type": "functional", "how_it_was_run": "as §2"}, "[16]": {"assay": "Reduction of c-MYC oncogene expression in human K562 cells transfected with c-MYC plasmid construct assessed as reduction in luciferase expression at 5.5 uM measured after 36 hrs by luciferase reporter assay", "type": "functional", "how_it_was_run": "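Promoter luciferase reporter: K562 cells transfected with a c-MYC promoter G4-containing luciferase-expressing plasmid, then ligand-treated at two doses each (3 and 6 μM, or 5.5 and 11 μM); read-out as relative luciferase expression, reported as percent reduction.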"}, "[17]": {"assay": "Effect on proto-oncogene expression in human c-KIT-positive K562 cells assessed as down regulation in BCL-2 oncogene expression at 11 uM measured after 24 hrs by qRT-PCR analysis relative to control", "type": "functional", "how_it_was_run": "as §2"}, "[18]": {"assay": "Reduction of c-KIT protein expression in human K562 cells at 11 uM measured after 24 hrs by Western blotting analysis relative to control", "type": "functional", "settings": "K562, read-out: INH", "how_it_was_run": "as §4"}, "[19]": {"assay": "Effect on proto-oncogene expression in human c-KIT-positive K562 cells assessed as upregulation in c-MYC oncogene expression at 5.5 uM measured after 24 hrs by qRT-PCR analysis relative to control", "type": "functional", "how_it_was_run": "as §2"}, "Quadruplex DNA [20]": {"system": "Quadruplex DNA", "assay": "Stabilization of G-quadruplex c-KIT2 5-FAM-GGGCGGGCGCGAGGGAGGGG-TAMRA-3 (unknown origin) assessed as change in melting temperature at 1 uM incubated for 1 hr in dark condition by FRET-based melting assay", "type": "nucleic-acid assay", "how_it_was_run": "as §3"}, "Quadruplex DNA [21]": {"system": "Quadruplex DNA", "assay": "Stabilization of G-quadruplex BCL2 5-FAM-AGGGGCGGGCGCGGGAGGAAGGGGGCGGGAGCGGGGCTG-TAMRA-3 (unknown origin) assessed as change in melting temperature at 1 uM incubated for 1 hr in dark condition by FRET-based melting assay", "type": "nucleic-acid assay", "how_it_was_run": "as §3"}, "[22]": {"assay": "Cytotoxicity against HEK293 cells assessed as cell viability measured after 24 hrs by XTT formazan assay", "type": "toxicity, cell-based", "settings": "human"}, "[23]": {"assay": "Induction of cell permeation in human c-KIT-positive K562 cell membrane assessed as fold increase in (G- quadruplex/antibody complex) BG4 foci at 5.5 uM measured after 24 hrs by immunofluorescence assay", "type": "functional", "how_it_was_run": "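K562 cells were treated with ligand (3 or 5.5 μM) and immunostained with G4-specific antibody BG4. Nuclear BG4 foci were counted by confocal microscopy and expressed relative to untreated cells.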"}, "[24]": {"assay": "Reduction of c-KIT oncogene expression in human K562 cells transfected with c-KIT plasmid construct assessed as reduction in luciferase expression at 11 uM measured after 36 hrs by luciferase reporter assay", "type": "functional", "how_it_was_run": "as §1"}, "K562 [25]": {"system": "K562", "assay": "Cytotoxicity against human c-KIT-positive K562 cells assessed as cell viability measured after 24 hrs by XTT formazan assay", "type": "functional, cell-based", "settings": "K562, 24 h"}, "[26]": {"assay": "Reduction of BCL-2 oncogene expression in human K562 cells transfected with BCL-2 plasmid construct assessed as reduction in luciferase expression at 5.5 uM measured after 36 hrs by luciferase reporter assay", "type": "functional", "how_it_was_run": "as §1"}, "Quadruplex DNA [27]": {"system": "Quadruplex DNA", "assay": "Stabilization of G-quadruplex c-KIT1 5-FAM-GGGAGGGCGCTGGGAGGAGGG-TAMRA-3 (unknown origin) assessed as change in melting temperature at 1 uM incubated for 1 hr in dark condition by FRET-based melting assay", "type": "nucleic-acid assay", "how_it_was_run": "as §3"}, "[28]": {"assay": "Reduction of c-MYC oncogene expression in human K562 cells transfected with c-MYC plasmid construct assessed as reduction in luciferase expression at 11 uM measured after 36 hrs by luciferase reporter assay", "type": "functional", "how_it_was_run": "as §1"}}, "note": "Calls of active or inactive are those of the source. No cut-off for these calls is given here.", "data": [{"smiles": "CN(C)CCCNC(=O)c1ccc(-n2cc(-c3ccc4oc5ccccc5c4c3)nn2)cc1", "values": [{"measurement": "inhibition at 5.5 µM", "setting": "[1]", "value": 3.3, "unit": "%"}, {"measurement": "Activity", "setting": "[2]", "value": 31, "unit": "%"}, {"measurement": "IC50", "setting": "MCF7", "value": "≥ 19", "unit": "µM"}, {"measurement": "ΔTm", "setting": "Quadruplex DNA [3]", "value": "< 3", "unit": "°C"}, {"measurement": "Activity", "setting": "K562 [4]", "value": "inactive"}, {"measurement": "ΔTm", "setting": "Quadruplex DNA [5]", "value": "< 3", "unit": "°C"}, {"measurement": "inhibition at 5.5 µM", "setting": "[6]", "value": 7.8, "unit": "%"}, {"measurement": "ΔTm", "setting": "Quadruplex DNA [7]", "value": "< 3", "unit": "°C"}, {"measurement": "Activity", "setting": "K562 [8]", "value": 11, "unit": "%"}, {"measurement": "inhibition at 11 µM", "setting": "K562 [9]", "value": 3, "unit": "%"}, {"measurement": "inhibition at 5.5 µM", "setting": "K562 [10]", "value": "> 1", "unit": "%"}, {"measurement": "Activity", "setting": "Quadruplex DNA [11]", "value": "Active"}, {"measurement": "ΔTm", "setting": "Quadruplex DNA [12]", "value": "< 3", "unit": "°C"}, {"measurement": "inhibition at 11 µM", "setting": "[13]", "value": 14, "unit": "%"}, {"measurement": "Activity", "setting": "K562 [14]", "value": 1, "unit": "%"}, {"measurement": "Activity", "setting": "[15]", "value": 8, "unit": "%"}, {"measurement": "inhibition at 5.5 µM", "setting": "[16]", "value": 6.2, "unit": "%"}, {"measurement": "Activity", "setting": "[17]", "value": 5, "unit": "%"}, {"measurement": "inhibition at 11 µM", "setting": "[18]", "value": -15.8, "unit": "%"}, {"measurement": "Activity", "setting": "[19]", "value": 23, "unit": "%"}, {"measurement": "ΔTm", "setting": "Quadruplex DNA [20]", "value": "< 3", "unit": "°C"}, {"measurement": "ΔTm", "setting": "Quadruplex DNA [21]", "value": "< 3", "unit": "°C"}, {"measurement": "IC50 at 24 h", "setting": "[22]", "value": "≥ 50", "unit": "µM"}, {"measurement": "fold change (FC)", "setting": "[23]", "value": 1.8}, {"measurement": "inhibition at 11 µM", "setting": "[24]", "value": 7.6, "unit": "%"}, {"measurement": "IC50", "setting": "K562 [25]", "value": 11.7, "unit": "µM"}, {"measurement": "inhibition at 5.5 µM", "setting": "[26]", "value": 9.5, "unit": "%"}, {"measurement": "ΔTm", "setting": "Quadruplex DNA [27]", "value": "< 3", "unit": "°C"}, {"measurement": "inhibition at 11 µM", "setting": "[28]", "value": 10.1, "unit": "%"}]}]}
